28 compounds from ChEMBL document CHEMBL4138179, “Design, synthesis and cytotoxic activity of N-Modified oleanolic saponins bearing A glucosamine” (Eur J Med Chem, 2018) can be followed below.

Bounds are passed on as bounds.

Holding throughout (format): functional, cell-based
In one assay the test system is HT-29. As to the kind of experiment: Cytotoxicity against human HT-29 cells assessed as cell growth inhibition after 48 hrs by MTT assay. The settings on record: HT-29, 48 h. An outline of the steps: (§1)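 Cells from ATCC; HL-60 grown in IMDM, PC-3 in RPMI 1640, HT29 in DMEM, each with 10% FBS and penicillin/streptomycin, 37 °C, 5% CO2. Cells incubated without or with compound at the indicated concentrations and times. Mitochondrial MTT reduction read at 570 nm on a plate reader. IC50 given as mean ± SD of at least three independent experiments.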
(Tetrazolium dyes change colour on reduction, which living cells bring about.)

The test system of the next assay is HL-60. As to the kind of experiment: Cytotoxicity against human HL60 cells assessed as cell growth inhibition after 48 hrs by MTT assay. The settings on record: HL-60, 48 h. An outline of the steps:
as §1

The next assay concerns PC-3. As to the kind of experiment: Cytotoxicity against human PC3 cells assessed as cell growth inhibition after 48 hrs by MTT assay. The settings on record: PC-3, 48 h. An outline of the steps: as §1

On to `O=c1[nH]cc(F)c(=O)[nH]1` [FLUOROURACIL], for which the IC50 in the assay on HT-29 is 8.3 µM; in the assay with HL-60, more than 30 µM; in the assay with PC-3, more than 30 µM.

With `CC[C@]1(O)C[C@H]2CN(CCc3c([nH]c4ccccc34)[C@@](C(=O)OC)(c3cc4c(cc3OC)N(C=O)[C@H]3[C@@](O)(C(=O)OC)[C@H](OC(C)=O)[C@]5(CC)C=CCN6CC[C@]43[C@@H]65)C2)C1` [VINCRISTINE], the IC50 in the assay with HL-60 is 0.0018 µM; in the assay with PC-3, more than 0.025 µM.

Regarding `CCCOC(=O)N[C@H]1[C@H](O[C@H]2CC[C@]3(C)[C@H]4CC=C5[C@@H]6CC(C)(C)CC[C@]6(C(=O)O)CC[C@@]5(C)[C@]4(C)CC[C@H]3C2(C)C)O[C@H](CO)[C@@H](O)[C@@H]1O`, the results for the IC50 in the assay with HT-29, with HL-60 and in the assay with PC-3 were more than 30 µM, 21.5 µM and more than 30 µM, respectively.

With `CCCCCOC(=O)N[C@H]1[C@H](O[C@H]2CC[C@]3(C)[C@H]4CC=C5[C@@H]6CC(C)(C)CC[C@]6(C(=O)O)CC[C@@]5(C)[C@]4(C)CC[C@H]3C2(C)C)O[C@H](CO)[C@@H](O)[C@@H]1O`, the concentration for half-maximal inhibition (IC50) in the assay with HT-29 was more than 30 µM; in the assay with HL-60 it was 1.46 µM; with PC-3, more than 30 µM.

`CCCCCCCCCCCCCCCCCC(=O)N[C@H]1[C@H](O[C@H]2CC[C@]3(C)[C@H]4CC=C5[C@@H]6CC(C)(C)CC[C@]6(C(=O)O)CC[C@@]5(C)[C@]4(C)CC[C@H]3C2(C)C)O[C@H](CO)[C@@H](O)[C@@H]1O`: the IC50 in the assay with HT-29, in the assay on HL-60 and with PC-3 was more than 30 µM each time.

`CCCCCCCCOC(=O)N[C@H]1[C@H](O[C@H]2CC[C@]3(C)[C@H]4CC=C5[C@@H]6CC(C)(C)CC[C@]6(C(=O)O)CC[C@@]5(C)[C@]4(C)CC[C@H]3C2(C)C)O[C@H](CO)[C@@H](O)[C@@H]1O`: the figures for the concentration for half-maximal inhibition (IC50) with HT-29, with HL-60 and in the assay with PC-3 were 20.3 µM, 1.42 µM and 15.4 µM, respectively.

As for `CCCCCCC(=O)N[C@H]1[C@H](O[C@H]2CC[C@]3(C)[C@H]4CC=C5[C@@H]6CC(C)(C)CC[C@]6(C(=O)O)CC[C@@]5(C)[C@]4(C)CC[C@H]3C2(C)C)O[C@H](CO)[C@H](O)[C@@H]1O`, the IC50 in the assay on HT-29 was more than 30 µM; with HL-60, 2.69 µM; in the assay on PC-3, more than 30 µM.

Turning to `CC1(C)CC[C@]2(C(=O)O)CC[C@]3(C)C(=CC[C@@H]4[C@@]5(C)CC[C@H](O[C@@H]6O[C@H](CO)[C@@H](O)[C@H](O)[C@H]6N)C(C)(C)[C@@H]5CC[C@]43C)[C@@H]2C1`, the IC50 in the assay on HT-29 was more than 30 µM; with HL-60, 2.65 µM; in the assay with PC-3, 25 µM.

Regarding `CCCCCCCCCC(=O)N[C@H]1[C@H](O[C@H]2CC[C@]3(C)[C@H]4CC=C5[C@@H]6CC(C)(C)CC[C@]6(C(=O)O)CC[C@@]5(C)[C@]4(C)CC[C@H]3C2(C)C)O[C@H](CO)[C@@H](O)[C@@H]1O`, the IC50 in the assay with HT-29 is more than 30 µM; in the assay on HL-60 it was 1.4 µM; in the assay with PC-3, more than 30 µM.

With `CCCCCCCCCCCCCCCC(=O)N[C@H]1[C@H](O[C@H]2CC[C@]3(C)[C@H]4CC=C5[C@@H]6CC(C)(C)CC[C@]6(C(=O)O)CC[C@@]5(C)[C@]4(C)CC[C@H]3C2(C)C)O[C@H](CO)[C@@H](O)[C@@H]1O`, the IC50 in the assay on HT-29, in the assay on HL-60 and with PC-3 was more than 30 µM each time.

On to `CCCCC(=O)N[C@H]1[C@H](O[C@H]2CC[C@]3(C)[C@H]4CC=C5[C@@H]6CC(C)(C)CC[C@]6(C(=O)O)CC[C@@]5(C)[C@]4(C)CC[C@H]3C2(C)C)O[C@H](CO)[C@@H](O)[C@@H]1O`, for which the IC50 in the assay on HT-29 came to 21.7 µM; in the assay on HL-60 it was 10.6 µM; in the assay with PC-3, 24 µM.

As for `CCCCCCCCCCCC(=O)N[C@H]1[C@H](O[C@H]2CC[C@]3(C)[C@H]4CC=C5[C@@H]6CC(C)(C)CC[C@]6(C(=O)O)CC[C@@]5(C)[C@]4(C)CC[C@H]3C2(C)C)O[C@H](CO)[C@@H](O)[C@@H]1O`, the figures for the IC50 with HT-29, in the assay on HL-60 and with PC-3 were more than 30 µM, 1.57 µM and 21.4 µM, respectively.

Take `CCCCOC(=O)N[C@H]1[C@H](O[C@H]2CC[C@]3(C)[C@H]4CC=C5[C@@H]6CC(C)(C)CC[C@]6(C(=O)O)CC[C@@]5(C)[C@]4(C)CC[C@H]3C2(C)C)O[C@H](CO)[C@@H](O)[C@@H]1O`: the IC50 in the assay on HT-29 came to 18.1 µM; with HL-60, 2.23 µM; in the assay on PC-3, 15 µM.

With `CCCCCCCCCCCCCC(=O)N[C@H]1[C@H](O[C@H]2CC[C@]3(C)[C@H]4CC=C5[C@@H]6CC(C)(C)CC[C@]6(C(=O)O)CC[C@@]5(C)[C@]4(C)CC[C@H]3C2(C)C)O[C@H](CO)[C@@H](O)[C@@H]1O`, the values for the IC50 with HT-29, in the assay on HL-60 and in the assay with PC-3 were more than 30 µM, 10.7 µM and more than 30 µM, respectively.

Consider `CCCCCCCCC(=O)N[C@H]1[C@H](O[C@H]2CC[C@]3(C)[C@H]4CC=C5[C@@H]6CC(C)(C)CC[C@]6(C(=O)O)CC[C@@]5(C)[C@]4(C)CC[C@H]3C2(C)C)O[C@H](CO)[C@@H](O)[C@@H]1O`, for which the IC50 was determined as 22.8 µM in the assay on HT-29, 1.46 µM in the assay with HL-60 and 14.7 µM with PC-3.

With `CCC(=O)N[C@H]1[C@H](O[C@H]2CC[C@]3(C)[C@H]4CC=C5[C@@H]6CC(C)(C)CC[C@]6(C(=O)O)CC[C@@]5(C)[C@]4(C)CC[C@H]3C2(C)C)O[C@H](CO)[C@@H](O)[C@@H]1O`, the half-inhibitory concentration (IC50) in the assay on HT-29 is 16.4 µM; in the assay on HL-60, 6.83 µM; in the assay with PC-3, 11.9 µM.

Regarding `CC(=O)N[C@H]1[C@H](O[C@H]2CC[C@]3(C)[C@H]4CC=C5[C@@H]6CC(C)(C)CC[C@]6(C(=O)O)CC[C@@]5(C)[C@]4(C)CC[C@H]3C2(C)C)O[C@H](CO)[C@@H](O)[C@@H]1O`, the half-maximal inhibitory concentration (IC50) in the assay on HT-29 is more than 30 µM; in the assay on HL-60 it was 10.3 µM; with PC-3, more than 30 µM.

As for `CCCCCCCCNC(=O)N[C@H]1[C@H](O[C@H]2CC[C@]3(C)[C@H]4CC=C5[C@@H]6CC(C)(C)CC[C@]6(C(=O)O)CC[C@@]5(C)[C@]4(C)CC[C@H]3C2(C)C)O[C@H](CO)[C@@H](O)[C@@H]1O`, the results for the IC50 in the assay on HT-29, with HL-60 and in the assay on PC-3 were more than 30 µM, 2.14 µM and more than 30 µM, respectively.

Regarding `CCCCCCCOC(=O)N[C@H]1[C@H](O[C@H]2CC[C@]3(C)[C@H]4CC=C5[C@@H]6CC(C)(C)CC[C@]6(C(=O)O)CC[C@@]5(C)[C@]4(C)CC[C@H]3C2(C)C)O[C@H](CO)[C@@H](O)[C@@H]1O`, the IC50 in the assay with HT-29 worked out at 21.7 µM; in the assay with HL-60, 0.76 µM; with PC-3, 15.4 µM.

Consider `CCCCCC(=O)N[C@H]1[C@H](O[C@H]2CC[C@]3(C)[C@H]4CC=C5[C@@H]6CC(C)(C)CC[C@]6(C(=O)O)CC[C@@]5(C)[C@]4(C)CC[C@H]3C2(C)C)O[C@H](CO)[C@@H](O)[C@@H]1O`, for which the IC50 in the assay on HT-29 is more than 30 µM; in the assay on HL-60, 5.82 µM; in the assay with PC-3 it was more than 30 µM.

Regarding `COC(=O)N[C@H]1[C@H](O[C@H]2CC[C@]3(C)[C@H]4CC=C5[C@@H]6CC(C)(C)CC[C@]6(C(=O)O)CC[C@@]5(C)[C@]4(C)CC[C@H]3C2(C)C)O[C@H](CO)[C@@H](O)[C@@H]1O`, the IC50 with HT-29 is more than 30 µM; in the assay with HL-60, 11.4 µM; in the assay with PC-3, more than 30 µM.

`CCCC(=O)N[C@H]1[C@H](O[C@H]2CC[C@]3(C)[C@H]4CC=C5[C@@H]6CC(C)(C)CC[C@]6(C(=O)O)CC[C@@]5(C)[C@]4(C)CC[C@H]3C2(C)C)O[C@H](CO)[C@@H](O)[C@@H]1O`: the IC50 in the assay on HT-29 was more than 30 µM; in the assay on HL-60 it was 2.48 µM; in the assay on PC-3 it was more than 30 µM.

For the compound `CCCCCCCC(=O)N[C@H]1[C@H](O[C@H]2CC[C@]3(C)[C@H]4CC=C5[C@@H]6CC(C)(C)CC[C@]6(C(=O)O)CC[C@@]5(C)[C@]4(C)CC[C@H]3C2(C)C)O[C@H](CO)[C@@H](O)[C@@H]1O`, the IC50 was 21.9 µM in the assay on HT-29, 1.68 µM in the assay with HL-60 and 19.4 µM in the assay with PC-3.

Take `CCCCCCCCCOC(=O)N[C@H]1[C@H](O[C@H]2CC[C@]3(C)[C@H]4CC=C5[C@@H]6CC(C)(C)CC[C@]6(C(=O)O)CC[C@@]5(C)[C@]4(C)CC[C@H]3C2(C)C)O[C@H](CO)[C@@H](O)[C@@H]1O`: the IC50 in the assay with HT-29 was found to be 22 µM; in the assay on HL-60, 1.23 µM; in the assay on PC-3 it was 16.1 µM.

Consider `CC1(C)CC[C@]2(C(=O)O)CC[C@]3(C)C(=CC[C@@H]4[C@@]5(C)CC[C@H](O)C(C)(C)[C@@H]5CC[C@]43C)[C@@H]2C1` [OLEANOLIC_ACID], for which the IC50 in the assay with HT-29, in the assay with HL-60 and in the assay with PC-3 was more than 30 µM each time.

In the case of `CCCCCCOC(=O)N[C@H]1[C@H](O[C@H]2CC[C@]3(C)[C@H]4CC=C5[C@@H]6CC(C)(C)CC[C@]6(C(=O)O)CC[C@@]5(C)[C@]4(C)CC[C@H]3C2(C)C)O[C@H](CO)[C@@H](O)[C@@H]1O`, the IC50 with HT-29 turned out to be 21.4 µM; with HL-60, 1.44 µM; with PC-3, 13.9 µM.

As for `CC(=O)N[C@H]1[C@H](O[C@H]2CC[C@]3(C)[C@H]4CC=C5[C@@H]6CC(C)(C)CC[C@]6(C(=O)O)CC[C@@]5(C)[C@]4(C)CC[C@H]3C2(C)C)O[C@H](CO)[C@H](O)[C@@H]1O`, the values for the IC50 in the assay with HT-29, in the assay with HL-60 and in the assay on PC-3 were 23.3 µM, 11.6 µM and 23.4 µM, respectively.

For the compound `CCOC(=O)N[C@H]1[C@H](O[C@H]2CC[C@]3(C)[C@H]4CC=C5[C@@H]6CC(C)(C)CC[C@]6(C(=O)O)CC[C@@]5(C)[C@]4(C)CC[C@H]3C2(C)C)O[C@H](CO)[C@@H](O)[C@@H]1O`, the IC50 was more than 30 µM in the assay with HT-29, 12.5 µM in the assay with HL-60 and more than 30 µM in the assay on PC-3.

The IC50 is the concentration that gives 50% inhibition.
